Results: PMC8028158 (ACS Omega, 2021)
Entries after “also recorded” stand apart in the source; their conditions may differ.

Columns and labels:
TRPV1 = TRPV1 (Homo sapiens, UniProt Q8NER1); experiment: Selectivity Ca2+ assay in TRPV1-expressing HEK293 cells; type: cell-based; details: 1s 50 μM; Fluo-8
human TRPC3 = target: T1, human TRPC3 (Homo sapiens, UniProt Q13507); experiment: Fluorescence Ca2+ assay in TRPC3-HEK293 cells; type: cell-based
T1 sequence (Q13507 1-921): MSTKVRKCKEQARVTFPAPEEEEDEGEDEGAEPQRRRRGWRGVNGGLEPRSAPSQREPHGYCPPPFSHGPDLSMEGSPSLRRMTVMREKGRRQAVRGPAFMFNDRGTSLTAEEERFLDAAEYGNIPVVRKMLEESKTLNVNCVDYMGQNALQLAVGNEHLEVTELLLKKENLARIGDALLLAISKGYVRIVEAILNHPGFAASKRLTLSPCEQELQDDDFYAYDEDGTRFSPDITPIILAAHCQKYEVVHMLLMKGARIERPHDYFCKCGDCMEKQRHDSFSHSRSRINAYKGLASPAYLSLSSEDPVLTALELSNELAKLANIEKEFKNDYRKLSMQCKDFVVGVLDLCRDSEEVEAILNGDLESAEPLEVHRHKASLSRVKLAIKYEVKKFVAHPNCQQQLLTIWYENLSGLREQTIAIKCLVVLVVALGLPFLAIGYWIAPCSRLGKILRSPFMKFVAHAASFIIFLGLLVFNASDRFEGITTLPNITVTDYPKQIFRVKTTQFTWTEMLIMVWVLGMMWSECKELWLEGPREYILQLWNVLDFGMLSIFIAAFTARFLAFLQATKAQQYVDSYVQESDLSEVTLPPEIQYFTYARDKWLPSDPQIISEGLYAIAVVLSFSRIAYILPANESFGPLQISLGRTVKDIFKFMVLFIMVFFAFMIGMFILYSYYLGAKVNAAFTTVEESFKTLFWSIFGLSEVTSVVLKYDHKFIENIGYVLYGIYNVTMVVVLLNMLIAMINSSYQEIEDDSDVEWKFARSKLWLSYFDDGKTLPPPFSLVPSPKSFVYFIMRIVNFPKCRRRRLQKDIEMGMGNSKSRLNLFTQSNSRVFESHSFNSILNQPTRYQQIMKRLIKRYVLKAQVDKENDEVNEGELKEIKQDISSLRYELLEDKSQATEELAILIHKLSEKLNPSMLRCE

AGS cells = experiment: MTT cell viability assay, AGS; type: cell-based, human; details: Homo sapiens, AGS, 72 h, read-out: IC50 cell proliferation, AGS
Summary of the method: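 Cells were seeded at 2000 per well, incubated overnight and exposed to test compound for 72 h. MTT was added for 4 h, formazan was dissolved in DMSO and absorbance was read at 570 nm. Viability was normalized to untreated wells, giving mean ± SEM of three trials. IC50 was calculated from relative survival.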

TRPV3 = target: T2, TRPV3 (Homo sapiens, UniProt Q8NET8); experiment: Selectivity Ca2+ assay in TRPV3-expressing HEK293 cells; type: cell-based; details: 1s 50 μM; Fluo-8
T2 sequence (Q8NET8 1-790): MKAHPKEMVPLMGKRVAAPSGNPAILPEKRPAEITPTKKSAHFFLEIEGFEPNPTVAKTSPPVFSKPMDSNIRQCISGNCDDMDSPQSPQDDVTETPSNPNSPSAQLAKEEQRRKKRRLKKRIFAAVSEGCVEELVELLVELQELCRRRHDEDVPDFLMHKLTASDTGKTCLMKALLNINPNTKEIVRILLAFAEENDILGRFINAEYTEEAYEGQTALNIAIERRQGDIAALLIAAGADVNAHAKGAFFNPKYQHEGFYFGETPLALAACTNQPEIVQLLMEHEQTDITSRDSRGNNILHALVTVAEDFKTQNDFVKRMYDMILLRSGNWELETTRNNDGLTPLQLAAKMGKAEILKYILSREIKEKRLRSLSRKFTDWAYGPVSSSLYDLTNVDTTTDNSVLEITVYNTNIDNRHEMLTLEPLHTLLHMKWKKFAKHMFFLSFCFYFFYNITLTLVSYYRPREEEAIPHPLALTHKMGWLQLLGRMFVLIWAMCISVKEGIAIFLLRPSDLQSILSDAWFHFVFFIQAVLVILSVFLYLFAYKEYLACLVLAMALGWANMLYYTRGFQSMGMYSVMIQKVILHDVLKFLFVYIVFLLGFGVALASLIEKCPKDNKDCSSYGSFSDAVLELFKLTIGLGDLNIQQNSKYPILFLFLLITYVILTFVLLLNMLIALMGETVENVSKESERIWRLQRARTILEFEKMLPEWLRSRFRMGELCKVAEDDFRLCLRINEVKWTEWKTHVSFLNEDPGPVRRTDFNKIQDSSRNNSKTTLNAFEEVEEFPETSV

mouse TRPC5 = target: T3, mouse TRPC5 (Mus musculus, UniProt Q9QX29); experiment: Selectivity Ca2+ assay in TRPC5-expressing HEK293 cells; type: cell-based; details: 1s 50 μM; induced by 100 μM CCh; Fluo-8
T3 sequence (Q9QX29 1-975): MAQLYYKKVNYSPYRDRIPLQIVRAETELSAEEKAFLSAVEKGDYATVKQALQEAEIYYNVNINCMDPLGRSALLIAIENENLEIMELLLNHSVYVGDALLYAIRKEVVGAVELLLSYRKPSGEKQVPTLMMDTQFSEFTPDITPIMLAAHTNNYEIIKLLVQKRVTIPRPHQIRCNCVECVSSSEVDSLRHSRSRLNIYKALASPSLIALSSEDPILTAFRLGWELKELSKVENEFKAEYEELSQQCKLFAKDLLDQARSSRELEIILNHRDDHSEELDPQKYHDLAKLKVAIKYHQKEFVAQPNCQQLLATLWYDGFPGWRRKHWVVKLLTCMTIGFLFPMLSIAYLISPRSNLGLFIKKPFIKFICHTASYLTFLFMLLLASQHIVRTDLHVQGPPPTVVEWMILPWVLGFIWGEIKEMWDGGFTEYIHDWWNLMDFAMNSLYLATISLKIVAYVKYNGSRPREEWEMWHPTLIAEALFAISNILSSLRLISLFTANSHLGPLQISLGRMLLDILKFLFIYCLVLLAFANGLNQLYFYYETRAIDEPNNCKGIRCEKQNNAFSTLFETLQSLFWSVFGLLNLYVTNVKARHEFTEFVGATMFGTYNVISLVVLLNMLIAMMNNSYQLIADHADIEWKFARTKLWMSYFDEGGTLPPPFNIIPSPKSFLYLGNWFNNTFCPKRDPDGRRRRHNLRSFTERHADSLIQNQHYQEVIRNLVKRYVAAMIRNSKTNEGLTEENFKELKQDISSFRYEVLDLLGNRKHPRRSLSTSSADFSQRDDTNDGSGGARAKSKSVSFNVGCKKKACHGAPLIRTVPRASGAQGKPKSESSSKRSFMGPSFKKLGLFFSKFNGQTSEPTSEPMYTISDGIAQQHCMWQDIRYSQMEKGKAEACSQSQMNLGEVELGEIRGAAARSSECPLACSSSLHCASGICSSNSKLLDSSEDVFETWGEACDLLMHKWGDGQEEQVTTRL

TRPA1 = TRPA1 (Homo sapiens, UniProt O75762); experiment: Selectivity Ca2+ assay in TRPA1-expressing HEK293 cells; type: cell-based; details: 1s 50 μM; Fluo-8
TRPA1, sequence (O75762 whole entry, species assumed): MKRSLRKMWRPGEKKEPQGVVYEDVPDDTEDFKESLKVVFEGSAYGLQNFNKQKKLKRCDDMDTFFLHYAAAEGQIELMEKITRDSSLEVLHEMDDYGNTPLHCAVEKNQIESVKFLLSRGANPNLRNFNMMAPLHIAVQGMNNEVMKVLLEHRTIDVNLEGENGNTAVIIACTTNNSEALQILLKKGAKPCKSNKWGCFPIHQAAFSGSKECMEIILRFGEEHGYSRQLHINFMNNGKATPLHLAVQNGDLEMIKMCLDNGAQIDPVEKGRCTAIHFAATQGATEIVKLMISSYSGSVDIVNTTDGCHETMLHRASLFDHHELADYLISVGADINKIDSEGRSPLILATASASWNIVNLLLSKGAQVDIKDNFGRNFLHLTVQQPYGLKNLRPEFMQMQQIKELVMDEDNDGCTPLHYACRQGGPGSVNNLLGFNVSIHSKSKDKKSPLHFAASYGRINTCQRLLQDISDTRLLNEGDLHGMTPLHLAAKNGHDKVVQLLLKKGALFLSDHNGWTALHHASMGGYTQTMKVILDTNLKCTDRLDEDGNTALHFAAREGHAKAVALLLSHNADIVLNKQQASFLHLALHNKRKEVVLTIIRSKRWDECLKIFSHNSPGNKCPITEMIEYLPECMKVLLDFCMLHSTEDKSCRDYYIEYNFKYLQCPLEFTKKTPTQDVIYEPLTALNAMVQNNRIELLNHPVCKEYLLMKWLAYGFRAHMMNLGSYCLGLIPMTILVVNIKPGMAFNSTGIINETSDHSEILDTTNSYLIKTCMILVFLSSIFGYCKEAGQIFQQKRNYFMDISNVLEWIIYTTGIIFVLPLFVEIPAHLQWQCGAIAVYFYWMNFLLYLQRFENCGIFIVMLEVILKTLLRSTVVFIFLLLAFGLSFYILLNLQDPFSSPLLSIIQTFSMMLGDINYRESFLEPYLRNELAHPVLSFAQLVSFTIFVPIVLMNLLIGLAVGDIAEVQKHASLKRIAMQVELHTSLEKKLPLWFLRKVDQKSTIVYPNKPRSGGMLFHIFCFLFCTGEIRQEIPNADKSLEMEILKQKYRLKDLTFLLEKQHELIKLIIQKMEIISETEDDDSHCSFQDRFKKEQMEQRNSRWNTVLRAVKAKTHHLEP

TRPV1, sequence (Q8NER1 whole entry, species assumed): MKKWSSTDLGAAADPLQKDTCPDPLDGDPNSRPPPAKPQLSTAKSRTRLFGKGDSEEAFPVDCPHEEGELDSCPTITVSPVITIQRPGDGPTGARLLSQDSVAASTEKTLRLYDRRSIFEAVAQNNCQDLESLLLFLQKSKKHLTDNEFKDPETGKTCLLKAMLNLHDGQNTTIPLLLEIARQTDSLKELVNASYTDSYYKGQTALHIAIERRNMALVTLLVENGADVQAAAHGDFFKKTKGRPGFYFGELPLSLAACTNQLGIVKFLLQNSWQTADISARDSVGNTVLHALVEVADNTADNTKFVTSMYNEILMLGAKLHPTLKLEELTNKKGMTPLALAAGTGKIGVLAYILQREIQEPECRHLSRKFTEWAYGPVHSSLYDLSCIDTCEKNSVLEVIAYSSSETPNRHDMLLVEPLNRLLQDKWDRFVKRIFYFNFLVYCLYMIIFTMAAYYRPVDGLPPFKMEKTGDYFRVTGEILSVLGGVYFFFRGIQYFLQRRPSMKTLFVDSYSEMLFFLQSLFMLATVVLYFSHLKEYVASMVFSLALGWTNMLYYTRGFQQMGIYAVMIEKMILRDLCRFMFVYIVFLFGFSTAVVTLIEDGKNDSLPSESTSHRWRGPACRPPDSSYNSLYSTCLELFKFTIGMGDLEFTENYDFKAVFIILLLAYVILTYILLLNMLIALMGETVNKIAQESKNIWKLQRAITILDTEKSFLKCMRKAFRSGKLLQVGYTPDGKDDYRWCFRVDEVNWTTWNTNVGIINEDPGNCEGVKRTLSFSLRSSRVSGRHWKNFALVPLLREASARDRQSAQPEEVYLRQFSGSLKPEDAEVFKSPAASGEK

Effect on agonist-induced Ca2+ response, TRPV1 (TRPV1): did not significantly affect
IC50 (human TRPC3): 3.3 ± 0.13 µM
IC50 (AGS cells): 12 ± 1.01 µM
Effect on agonist-induced Ca2+ response, TRPV3 (TRPV3): did not significantly affect
Effect on agonist-induced Ca2+ response, TRPA1 (TRPA1): did not significantly affect
Structure (SMILES): COc1cccc2sc(N(CCN(C)C)C(=O)c3ccc4c(c3)CCCC4)nc12 [Compound 1s, N-(2-(dimethylamino)ethyl)-N-(4-methoxybenzo[d]thiazol-2-yl)-5,6,7,8-tetrahydronaphthalene-2-carboxamide]
Effect on agonist-induced Ca2+ response, TRPC5 (mouse TRPC5): did not significantly affect; also recorded: no effect
